# Source: PubChem (Broad Institute)
# CaV13 FRET inh: Primary screen for inhibitors of IQ motif and Ca2+-dependent inactivation inhibitor domain binding in CACNA1D, Förster resonance energy transfer in living cells, … | HEK cells, CFP/YFP FRET ICDI-IQ, plate reader, 10 min; percent FRET-ratio fall versus neutral wells | inhibition, % at 12.3 µM | 0.098% of 340,000 active;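 active = mean replicate inhibition of at least 30% and at least 1% of replicates passing that level; inconclusive = only one of the two criteria is met; inactive = neither criterion is met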;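 note: 0% = median of the neutral control wells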
# Casp6 inh: blocks human caspase-6 cleavage activity; P55212; purified caspase-6, Z-VEID-R110 cleavage fluorescence; inhibition, % at 12.5 µM; 0.53% of 350,000 active;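 active = mean inhibition across replicates at least about 35%, with every replicate also reaching that limit, limit read from the data; inconclusive = only one of the two criteria met; inactive = neither criterion met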;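 note: 0% = median of neutral control wells and 100% = no fluorescence left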
# Target sequence (P55212 24-179 limits assumed): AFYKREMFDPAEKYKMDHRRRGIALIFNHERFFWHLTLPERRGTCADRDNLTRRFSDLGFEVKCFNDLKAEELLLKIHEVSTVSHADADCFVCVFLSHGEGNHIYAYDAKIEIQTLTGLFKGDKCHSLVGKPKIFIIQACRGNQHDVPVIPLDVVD
# Target sequence (P55212 194-293 limits assumed): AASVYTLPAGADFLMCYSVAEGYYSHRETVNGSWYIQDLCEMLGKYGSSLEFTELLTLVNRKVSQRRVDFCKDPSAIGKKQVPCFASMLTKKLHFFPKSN
# DENV2 CPE: DENV2-induced cell death inhibition; DENV2-infected cells, cytopathic effect rescue, plate reader; CPE inhibition, % at 9.99 µM; 1.7% of 350,000 active; AID 651640; in the data active = CPE inhibition above about 20%, passing the limit was not always enough; inconclusive = no clear call, values can overlap the other calls; tested in BHK-21 cells;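 note: 0% = median of neutral control wells and 100% = median of positive control wells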
# Xi reactivation: X-chromosome reactivation activator. XiGFP mouse fibroblasts, % GFP-positive cells imaging, 3 d; cells co-treated with 5-aza-dC sensitizer; scaled so ellipticine positive control = 100%. activation, % at 7.58 µM. 0.055% of 360,000 active. AID 743238;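 active = mean normalized replicate activation at least 10% and every replicate at or above 10%; inconclusive = only one of the two criteria met; inactive = mean below 10% and not all replicates reach 10%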;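 note: 0% = median of on-plate neutral control wells and 100% = ellipticine 6 µM median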
#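 System: 68-5-11 XiGFP fibroblast line | Buffer or medium: DMEM containing 5-aza-dC | Compound: Single point | Times: Compounds 3 days, fix/stain 15 min at room temperature | Benchmarks: Positive control ellipticine, 6 µM final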
# FN deposit inh: fibronectin deposition inhibition | AH1F fibroblasts, Alexa488-fibronectin deposition fluorescence, overnight | inhibition, % at 12.6 µM | 0.086% of 350,000 active | AID 743247;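 active = mean inhibition across replicates of 30% or more, regardless of how many single replicates reach that level; inconclusive = mean under 30% yet at least half of replicates reach 30%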;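 note: positive control wells lacked labelled fibronectin entirely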
#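 Measured by – fluorescence 485/525 nm · System – AH1F fibroblast monolayer, labelled fibronectin deposition · Amount – 10000 cells per well · Buffer or medium – serum-reduced DMEM (2% serum) · Doses – single dose, pinned · Also added – fluorescent fibronectin at 24 nM final · Schedule – 1 h cell attachment, overnight exposure to compound and label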
# Active calls of the source: *; ? = inconclusive; nt = no result shown. Only some compounds are listed: those with a hit (about 2% of all), similar ones and a draw of the others.
SMILES,CaV13 FRET inh,Casp6 inh,DENV2 CPE,Xi reactivation,FN deposit inh
C[C@@H]1CCCCO[C@@H](CN(C)Cc2ccc3c(c2)OCO3)[C@H](C)CN([C@@H](C)CO)C(=O)c2cc(NC(=O)c3ccccc3)ccc2O1,nt,4,-3,0,nt
Cc1ccc(NC(=O)c2cc3ccccc3cc2O)cc1,-5,0,5,0,0
Cc1ccc(S(=O)(=O)N(C)C[C@@H]2OCCCC[C@@H](C)Oc3ccc(NC(=O)CCCN(C)C)cc3C(=O)N([C@H](C)CO)C[C@H]2C)cc1,nt,-2,-3,0,9
COc1ccc(NC(=O)N(C)C[C@@H]2OCCCC[C@@H](C)Oc3ccc(NC(=O)c4ccncc4)cc3C(=O)N([C@@H](C)CO)C[C@H]2C)cc1,nt,nt,41*,0,5
C[C@H]1CN([C@@H](C)CO)C(=O)c2cccc(NS(=O)(=O)c3ccc(Cl)cc3)c2O[C@H]1CN(C)C(=O)Nc1ccccc1,nt,0,40*,-1,nt
CC=Cc1ccc2n(c1=O)C[C@@H]1[C@@H](CO)[C@H](C(=O)NCc3ccccc3)N(CC)[C@H]21 (mixture of isomers),nt,0,38*,0,nt
COc1ccc2c3c(n(C)c2c1)[C@@H](CO)N(C(=O)NC1CCCC1)CC31CN(C)C1,nt,nt,nt,0,nt
COc1ccc(S(=O)(=O)Nc2ccc3c(c2)C(=O)N([C@H](C)CO)C[C@@H](C)[C@H](CN(C)Cc2ccncc2)OCCCC[C@H](C)O3)cc1,nt,-2,-11,0,nt
O=Nc1c(O)c2ccccc2c2ccccc12,-5,-1,-8,2,38*
CCC(C)Nc1nc2c(C)cccn2c(=O)c1C=Nc1ccc(OC)cc1 (stereo not drawn),3,41*,nt,0,9
CCNC(=O)C[C@@H]1CC[C@@H]2[C@H](COC[C@@H](O)CN2C(=O)C2CCCC2)O1,nt,-1,-12,0,-4
C[C@H]1CCCCO[C@H](CN(C)S(=O)(=O)c2ccc(F)cc2)[C@@H](C)CN([C@@H](C)CO)C(=O)c2cc(NC(=O)c3ccccc3)ccc2O1,nt,-1,4,0,3
O=C(O)c1ccc(/C=C2/SC(=S)N(Cc3ccccc3)C2=O)cc1,-19,2,-5,0,-6
COc1cccc(CN2[C@H](CO)[C@H](c3ccccc3)C23CN(Cc2ccccc2OC)C3)c1,nt,nt,nt,0,2
Cn1c(=O)c2nc(Cl)c(-c3ccccc3)nc2n(C)c1=O,-5,1,55*,0,6
CCCN1C[C@H](C)[C@H](OC)CN(C)C(=O)c2cc(NC(=O)c3ccno3)ccc2OC[C@H]1C,nt,0,12,0,-13
C[C@H]1CN(C)C(=O)c2cccc(NS(C)(=O)=O)c2O[C@H]1CN(C)S(C)(=O)=O,nt,nt,nt,0,-9
C[C@@H]1CN([C@H](C)CO)C(=O)c2cc(NS(=O)(=O)c3ccc(F)cc3)ccc2O[C@H]1CN(C)Cc1ccccc1,nt,-1,10,-1,nt
O=C1c2nc3cc(-c4ccco4)[nH]n3c(=O)c2CN1Cc1ccccc1,-21,71*,1,0,6
CC(=O)[C@@H]1[C@@H]2C(=O)N(Cc3ccccc3)C(=O)[C@@H]2C2c3ccccc3C=CN21 (stereo partly drawn),-10,61*,nt,nt,nt
CC(=O)c1cccc(NC(=O)c2ccc3c(c2)CCCC3)c1,-7,-5,15,0,9
Cc1sc2ncnc(N3CCC(C(=O)Nc4ccc(Cl)c(Cl)c4)CC3)c2c1C,-6,-114,-10,0,nt
Cn1nc(C(=O)NNC(=O)c2ccc(Cl)c(S(N)(=O)=O)c2)c2ccccc2c1=O,-2,2,-2,0,1
O=C(O)COc1ccc(Br)cc1/C=C1/SC(=O)N(CC(=O)N2CCCC2)C1=O,-5,nt,nt,nt,nt
O=C(C[C@H]1CC[C@H]2[C@@H](COC[C@@H](O)CN2C(=O)c2ccc3c(c2)OCO3)O1)NCCN1CCCC1,nt,1,27*,0,-5
SMILES,CaV13 FRET inh,Casp6 inh,DENV2 CPE,Xi reactivation,FN deposit inh
CCCN1C[C@@H](C)[C@H](OC)CN(C)C(=O)c2ccc(NC(=O)c3cccc(F)c3)cc2OC[C@H]1C,nt,-3,-15,0,3
O=C1C(Cl)=C(N2CCCCCC2)C(=O)N1c1ccc(Cl)cc1,-10,-2,76*,0,-4
C[C@@H]1CCCCO[C@H](CN(C)C(=O)Nc2ccc(F)cc2)[C@@H](C)CN([C@H](C)CO)C(=O)c2cc(NS(=O)(=O)c3cccs3)ccc2O1,nt,-1,22*,0,nt
CCCC(=O)Nc1ccc2c(c1)C(=O)N(C)C[C@@H](OC)[C@H](C)CN(C(=O)c1ccccn1)[C@H](C)CO2,nt,nt,3,0,0
CCOC(=O)c1c(NC(=O)c2ccno2)c2cc([N+](=O)[O-])ccc2n1C,-5,-1,84*,0,3
COc1ccccc1N(CC(=O)NCc1ccco1)S(=O)(=O)c1ccc(C)cc1,-3,50*,-2,0,4
O=C(C[C@@H]1C[C@H]2c3cc(NC(=O)NC4CCCC4)ccc3O[C@H]2[C@H](CO)O1)NCc1ccc2c(c1)OCO2,nt,0,-6,0,nt
C[C@@H]1CN([C@H](C)CO)C(=O)c2cc(NC(=O)Nc3ccc(C(F)(F)F)cc3)ccc2O[C@H]1CN(C)C(=O)NC1CCCCC1,nt,1,126*,-1,nt
O=C(Cc1cccnc1)N1CC2(C1)[C@@H](c1ccccc1)[C@@H](CO)N2C(=O)C1CCCCC1,nt,0,-4,0,nt
O=C1C(Cl)=C(N2CCCC2)C(=O)N1c1ccc(F)cc1,-7,-1,10,0,5
Cc1ccc(NC(=S)N2CCN(S(=O)(=O)c3ccc(C)cc3)CC2)cc1,-6,-1,27*,0,12
Cc1ccc(OCC(=O)NNC(=O)CCC(=O)Nc2ccc(C)cc2C)cc1,-3,nt,nt,nt,0
CCN(CC)C(=O)[C@H]1CC(CC(=O)NC/C=C(\C)CCC=C(C)C)C(=O)N2CCc3c([nH]c4ccc(OC)cc34)[C@]12C (stereo partly drawn),-5,2,40*,0,-8
CC=Cc1ccc2n(c1=O)C[C@H]1[C@H](CO)[C@@H](C(=O)Nc3nccs3)N(C(=O)CC)[C@@H]21 (mixture of isomers),nt,-1,58*,0,nt
COc1cccc(C(NC(C)=O)c2nc(/C=C/c3ccccc3)cs2)c1 (stereo not drawn),-4,1,30*,0,4
CCOC(=O)C1=C(C)NC(=O)C(C#N)C1c1ccncc1 (stereo not drawn),-8,4,36*,nt,nt
N#CC1=C(N)OC2=C(C(=O)CCC2)C1c1cc2c(cc1Cl)OCO2 (stereo not drawn),-5,0,-7,0,-10
C[C@H]1CN([C@@H](C)CO)C(=O)CCCn2nncc2CO[C@@H]1CN(C)S(=O)(=O)c1ccc(C#N)cc1,nt,2,-15,-1,5
COc1ccc2c3c([nH]c2c1)[C@H](CO)N(C(=O)CN(C)C)CC31CCN(CC2CCOCC2)CC1,nt,nt,-6,0,nt
COC(=O)[C@]12C[C@H](CC(=O)NCc3ccc(C)o3)C(=O)N(Cc3ccccc3)C1=C[C@H](C1CCCC1)O[C@@H]2C,-11,66*,-14,0,4
CCC(=O)N1CC(=O)N2[C@H](CO)[C@@H](c3ccc(C#Cc4cccc(OC)c4)cc3)[C@H]2C1,nt,-1,1,0,nt
